Sampled rows, rich in hits. Any-hit rate of the full collection: about 2.2%.
GRK2 inh – compounds blocking aptamer binding on GRK2 – biochemical, human GRK2, bead flow cytometry, HTS, primary screen. Beta-adrenergic receptor kinase 1 (Homo sapiens), P25098. FAM-aptamer displacement from GRK2. inhibition of aptamer binding, % at 10 µM. 330,000 tested, 0.59% active. AID 488847, 2010;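 active = inhibition of aptamer binding above 40%, roughly 3 SD of noise, on plates passing a quality check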;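 also: median bead fluorescence of bound FAM aptamer so fluorescent compounds give negative values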
SUMO1 PPI mod – modulators of SUMO1 protein-protein interactions, primary screen, biochemical, uHTS; inhibition, % at 20 µM; AID 602429, 2012; Small ubiquitin-related modifier 1 (Homo sapiens), P63165; SUMO1 binding to a labelled peptide, TR-FRET, 1 h; 360,000 tested, 0.33% active; in the data active = inhibition above about 37%
DNMT1 block – human DNMT1 methyltransferase inhibitors, primary screen, biochemical, molecular beacon, fluorescence, HinP1I cleavage, uHTS. 360,000 tested, 0.83% active. inhibition (reported as % activation of signal), % at 10 µM. DNA (cytosine-5)-methyltransferase 1 (Homo sapiens), P26358. AID 588458, 2011; in the data active = inhibition above about 50%
STEP block – STEP phosphatase inhibitors, primary screen, biochemical, fluorescence intensity, uHTS | recombinant STEP, OMFP fluorogenic substrate | AID 588621, 2011 | Tyrosine-protein phosphatase non-receptor type 5 (Homo sapiens), P54829 | 360,000 tested, 0.25% active | inhibition, % at 20 µM;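 active = inhibition at 20 µM, scaled per plate between control wells, above about 37%, limit read from the data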;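 also: 0% = DMSO with enzyme and substrate and 100% = substrate only without enzyme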
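material = STEP tyrosine phosphatase | reagent = fluorogenic phosphatase substrate OMFP at 25 µM final | doses = single compound dose of 20 µM, 1% DMSO final | schedule = 20 min reaction, room temperature, in the dark | measured by = fluorescence, 480/540 nm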
LMPTP block – LMPTP phosphatase inhibitors, primary screen, biochemical, fluorescence intensity, uHTS | 360,000 tested, 0.22% active | AID 651560, 2012 | inhibition, % at 20 µM | recombinant LMPTP-A, OMFP fluorogenic substrate;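 active = compounds that cut the enzyme signal by at least half of the control window in the single-dose screen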;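 also: plate controls were DMSO wells with enzyme plus substrate for no effect and substrate without enzyme for full effect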
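Test system – LMPTP-A phosphatase enzyme · Quantity – 0.625 nM LMPTP-A final · Reagent – OMFP substrate, 400 µM final · Dosing – one test concentration per compound, 20 µM, with 3% DMSO overall · Timing – 50 min enzyme reaction at room temperature, protected from light · Detection – fluorescence intensity · Controls – substrate-only low control, DMSO enzyme-plus-substrate high control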
Scp-1 inhibitor – Scp-1 phosphatase inhibitors, primary screen, biochemical, colorimetric, uHTS; AID 493091, 2011; Recombinant Scp1, phosphopeptide, malachite green phosphate absorbance; 340,000 tested, 0.88% active; inhibition, % at 20 µM; Carboxy-terminal domain RNA polymerase II polypeptide A small phosphatase 1 (Homo …;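 active = inhibition above about 50% at 20 µM, limit read from the data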;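 also: plate controls were DMSO wells with enzyme for no effect and wells lacking enzyme for full effect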
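Assay system: SCP-1 catalytic fragment, aa 76-261 | Buffer or medium: Tris acetate buffer pH 5.5 with MgCl2 and Tween-20 | Compound: One concentration, 20 µM, with 1.0% DMSO | Also added: Phospho 17-mer peptide substrate | Signal: Absorbance at 630 nm | Incubation: 45 min enzyme reaction at room temperature | Measure: % inhibition of SCP-1 phosphate liberation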
Beacon interf DR – spectral interference with molecular beacon fluorescence, dose response, artefact control for DNMT1 inhibitor project, biochemical, fluorescent molecular beacon; shares compounds with DNMT1 block; spectral interference counter-screen; IC50, µM; 200 tested, under 10 active; AID 602382, 2012; call rule not given here
DNMT1 confirm – DNMT1 methyltransferase inhibitor retest, confirmation, biochemical, molecular beacon, fluorescence, single concentration; shares compounds with DNMT1 block; DNMT1 molecular beacon HinP1I cleavage; inhibition, % at 10 µM; 2,300 tested, 8% active;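 active = average inhibition of at least 30% in the single-concentration confirmation test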
Beacon interf – counter-screen for DNMT1 inhibitors: spectral interference; shares compounds with DNMT1 block; activation (fluorescence interference), % at 10 µM; 2,300 tested, 1% active; DNMT1 molecular beacon spectral interference counterscreen, fluorescence 485/520; AID 602387;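 active = activation of at least 30% at 10 µM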;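 also: DNMT1 catalytic domain with a HinP1I cleavage step and a FAM/dabcyl DNA beacon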
Numbers without * were called inactive; / = no result given.

SMILES	GRK2 inh	SUMO1 PPI mod	DNMT1 block	STEP block	LMPTP block	Scp-1 inhibitor	DNMT1 confirm	Beacon interf	others
CCc1cc(=O)oc2cc(C)c(CN3CCCC3)c(O)c12	0	39	87*	3	8	7	4	1
O=C(NC1CCCCC1)C(c1ccc(C(F)(F)F)cc1)n1c(=O)c(-c2ccco2)nc2ccccc21 (stereo not drawn)	/	5	/	/	0	/	/	/
CC1CCCCC1NC(=O)COC(=O)c1c2c(nc3ccccc13)/C(=C/c1ccco1)CC2 (stereo not drawn)	6	28	95*	5	39	68*	3	-7
CN(C)c1ccc(/C=C(\C#N)C(=O)NCc2ccco2)cc1	3	/	/	/	/	/	/	/
COc1ccc(NC(=O)CCn2c(=S)[nH]c3ccccc3c2=O)cc1Cl	/	13	54*	23	49*	/	3	6
O=C(COC(=O)/C=C/c1ccccc1[N+](=O)[O-])NC1CC1	2	-23	50*	-4	-3	-5	7	11
COc1ccc(C(C(=O)NC(C)(C)C)n2c(=O)c(-c3ccccc3)nc3ccccc32)cc1 (stereo not drawn)	/	-11	/	/	1	/	/	/
CC(=O)NC12CC3CC(C1)CC(C(=O)OCC(=O)c1cc(C)n(C)c1C)(C3)C2	0	0	51*	2	-1	-3	3	2
O=S(=O)(NCCCc1ccccc1)c1ccccc1	0	3	0	2	-2	-16	/	/
CC1=C(C(=O)Nc2ccc(C)cc2C)C(c2ccc(Cl)cc2)n2nc(C(=O)OC(C)C)nc2N1 (stereo not drawn)	2	-3	57*	3	-3	-4	2	0
COC1=C(Br)C(=O)c2nc(C)ccc2C1=O	/	16	83*	3	4	/	41*	-8	Beacon interf DR=>99
C[C@H](CO)N1C[C@H](C)[C@@H](CN(C)C(=O)c2ccncc2)OCc2cnnn2CCCC1=O	/	2	6	-1	-2	/	/	/
CSc1nsc2nc(=O)c(/C=C3\C(C)=Nc4ccc(C)cc43)c(N)n12	3	7	-4	0	8	-11	/	/
O=C(c1ccc(S(=O)(=O)N2CCCCCC2)cc1)N1CCN(c2ccccc2)CC1	4	8	0	0	0	-2	/	/
Cc1cn([C@H]2C[C@H](O)[C@@H](/C=C/C(=O)NCCC(c3ccccc3)c3ccccc3)O2)c(=O)[nH]c1=O	/	3	1	-2	-2	/	/	/
Cc1cc(=O)oc2cc(NC(=O)COc3ccccc3[N+](=O)[O-])ccc12	0	31	72*	10	5	40	4	-2
O=[N+]([O-])c1cccc(/C=C/c2nc(C=Nc3ccc4ccccc4c3)c(O)o2)c1	0	0	53*	-1	9	1	0	-4
O=C(CSc1nnc2ccccn12)Nc1cccc(-c2nc3ccccc3s2)c1	0	-2	61*	2	3	-7	1	-7
COc1cc(CCC(=O)Nc2ncc(C)s2)cc(OC)c1OC	0	6	0	-2	0	-3	/	/
O=C(Nc1ccc(N2CCCC2)cc1)c1ccccc1[N+](=O)[O-]	0	7	70*	2	42	-9	1	5

Bioassay records: PubChem BioAssay, several laboratories
